OX1R antag-1: antagonists of human orexin 1 receptor (OX1R) | O43613 | OX1R-expressing cells, FRET antagonist read-out | inhibition, % at 6.6 µM | hit rate 1.8% among 330,000 | AID 485270; in the data active means inhibition mostly above about 38%, no sharp cut-off; inactive means mostly below about 40%;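 further: 0% = agonist challenge alone and 100% = reference antagonist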
Target sequence (O43613 whole entry, looked up): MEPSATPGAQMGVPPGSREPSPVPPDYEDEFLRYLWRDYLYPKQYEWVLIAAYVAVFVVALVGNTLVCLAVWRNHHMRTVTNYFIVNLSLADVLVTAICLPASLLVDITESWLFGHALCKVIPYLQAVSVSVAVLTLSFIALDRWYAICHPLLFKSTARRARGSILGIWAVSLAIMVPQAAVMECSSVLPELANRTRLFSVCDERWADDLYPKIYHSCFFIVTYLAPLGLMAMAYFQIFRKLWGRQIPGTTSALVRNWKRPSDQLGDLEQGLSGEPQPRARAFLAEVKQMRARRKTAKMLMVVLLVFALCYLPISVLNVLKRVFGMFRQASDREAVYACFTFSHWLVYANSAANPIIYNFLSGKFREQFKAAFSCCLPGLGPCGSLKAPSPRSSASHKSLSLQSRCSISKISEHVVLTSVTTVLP
CHO parental Ca: counter-screen for OX1R antagonists: effect in parental CHO cells; parental CHO-K1, ATP-induced calcium, Fluo-8 fluorescence; inhibition, % at 5.6 µM; hit rate 0.63% among 330,000;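 active means inhibition above that plate's mean sample inhibition plus 3 SD, cut at about 26% in these data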;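 further: 0% = ATP-challenged DMSO wells and 100% = DMSO wells without ATP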
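test system = CHO parental line | reagent = ATP stimulus | measured by = intracellular calcium via Fluo-8 no-wash fluorescent dye | control set = ATP and no-ATP DMSO wells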
TAAR1 antagonist: antagonists of human TAAR1; AID 624466; CHO RD-HGA16 TAAR1, Fluo-8 calcium fluorescence, antagonist; inhibition, % at 3 µM; hit rate 1.5% among 360,000;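 active means inhibition above a per-plate cutoff, the mean inhibition of test compounds on that plate plus 3 SD, cut at about 49% in these data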;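 further: 0% = DMSO plus EC80 beta-PEA response and 100% = DMSO alone without agonist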
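test system = CHO RD-HGA16 cells bearing hTAAR1 | replication = singlicate | controls = DMSO-only wells and EC80 β-PEA-stimulated wells | reagent = EC80 β-phenethylamine stimulus | read-out basis = percent inhibition of PEA-evoked calcium signal, max/basal emission ratio | schedule = seeding 17-24 h prior, 75-min 37 °C, 30-min RT dye loading | signal = kinetic Fluo-8 calcium fluorescence measurement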
GPR7 antag: blocks human GPR7 receptor signaling; P48145; GPR7-expressing cells, fluorescence antagonist assay; inhibition, % at 4.4 µM; hit rate 1.1% among 290,000; in the data active means inhibition above about 16%, passing the limit was not always enough;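 further: cells stimulated with the agonist NPW; 0% = agonist with vehicle and 100% = vehicle without agonist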
Target sequence (P48145 whole entry, looked up): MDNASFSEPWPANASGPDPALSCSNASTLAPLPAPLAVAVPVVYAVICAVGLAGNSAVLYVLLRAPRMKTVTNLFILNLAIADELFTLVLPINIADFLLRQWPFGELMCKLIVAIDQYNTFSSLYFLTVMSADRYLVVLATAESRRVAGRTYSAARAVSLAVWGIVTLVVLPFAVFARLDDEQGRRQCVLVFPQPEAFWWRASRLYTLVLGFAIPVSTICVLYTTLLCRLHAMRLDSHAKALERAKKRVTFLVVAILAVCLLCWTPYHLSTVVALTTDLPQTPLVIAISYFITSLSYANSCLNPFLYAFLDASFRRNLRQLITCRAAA
TAAR1 agonist: human TAAR1 agonism; Q96RJ0; CHO RD-HGA16 TAAR1, Fluo-8 calcium fluorescence; vehicle wells 0%, saturating PEA agonist 100%; activation, % at 3 µM; hit rate 0.99% among 360,000; AID 624467;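 active means activation above the mean activation of all test compounds in the run plus 3 SD, cut at about 38% in these data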
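System: CHO-derived RD-HGA16 cells with stable Gα16 and human TAAR1 / Times: 17-24 h plating, Fluo-8 75 min 37 °C, 30 min RT / Technique: calcium-sensitive Fluo-8 signal, excitation 470-495, emission 515-575 nm / Measure: % activation relative to PEA EC100 response / Benchmarks: DMSO and PEA EC100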
OX1R antag-2: antagonists of human orexin 1 receptor; O43613; CHO/OX1R cells, Fluo-8 calcium fluorescence, orexin A; inhibition, % at 5 µM; hit rate 0.43% among 330,000; AID 434989;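 active means inhibition above its plate's threshold, mean inhibition of all tested compounds on the plate plus 3 SD, cut at about 37% in these data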;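 further: 0% = orexin A challenge wells and 100% = SB-334867-A antagonist wells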
nonsel antag count: nonselective antagonism, TAAR1 counter-screen; hit rate 77% among 2,400; inhibition, % at 3 µM; shares compounds with TAAR1 antagonist; counterscreen cell line, calcium fluorescence, antagonist mode; in the data active means inhibition above about 22%;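 further: CHO-Ga16 host cells stimulated with ATP at an EC80 level; 0% = agonist EC80 plus vehicle and 100% = vehicle without agonist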
TAAR1 antag conf: confirmation of human TAAR1 antagonists; shares compounds with TAAR1 antagonist; TAAR1-expressing cells, fluorescence antagonist read-out; inhibition, % at 3 µM; hit rate 40% among 2,400; AID 651785; in the data active means inhibition above about 49%;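 further: CHO-Ga16 host cells challenged with agonist PEA near its EC80; 0% = agonist at EC80 plus vehicle and 100% = vehicle with no agonist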
Ga16 nonsel ag: nonselective Ga16 agonism, counter-screen; activation, % at 3 µM; hit rate 18% among 2,400; shares compounds with TAAR1 antagonist; Ga16-expressing cells, calcium fluorescence, agonist counterscreen; AID 651953; in the data active means activation above about 12%;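 further: 0% = vehicle wells and 100% = saturating stimulus response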
TAAR1 ag count: counter-screen for human TAAR1 antagonists: TAAR1 agonists; hTAAR1 cell line, fluorescence activation, agonist mode; shares compounds with TAAR1 antagonist; activation, % at 3 µM; hit rate 2% among 2,400; in the data active means activation above about 37%;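 further: CHO cells stably expressing TAAR1 with calcium dye readout; 0% = DMSO vehicle and 100% = full agonist response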
* hit, by the source's call; / = no result given. This is a sample that favours compounds with a hit; in the whole collection about 4.5% have one here.

SMILES | OX1R antag-1 | CHO parental Ca | TAAR1 antagonist | GPR7 antag | TAAR1 agonist | OX1R antag-2 | nonsel antag count | TAAR1 antag conf | Ga16 nonsel ag | TAAR1 ag count
Cc1nn(-c2ccccc2)c(C)c1NC(=O)COC(=O)c1ccc(O)cc1O | / | / | 76* | 1 | 21 | / | 29* | 55* | 10 | 11
CC(C)CC1C(=O)N(Cc2cn(Cc3ccco3)nn2)CCS(=O)(=O)N1Cc1ccc(-c2ccc(Cl)cc2)cc1 (stereo not drawn) | / | / | -6 | / | 1 | / | / | / | / | /
O=C(CSc1nnc2c(n1)[nH]c1ccccc12)Nc1cccc(S(=O)(=O)N2CCOCC2)c1 | 10 | 1 | 70* | -7 | 12 | -10 | 43* | 52* | 9 | 10
CCOC(=O)N(C)C[C@H]1OCc2cnnn2CCCC(=O)N([C@H](C)CO)C[C@H]1C | / | / | -10 | / | 0 | / | / | / | / | /
Cc1noc(C)c1-c1ccc(C(=O)Nc2cccc(NS(C)(=O)=O)c2)c2occc12 | / | / | 60* | / | 16 | / | 33* | 46 | 11 | 11
Cc1ccc(N=Nc2c(N)[nH]n3c(=O)cc(C)nc23)cc1 | 8 | -8 | 4 | -9 | -1 | -16 | / | / | / | /
C[C@@H]1ON(C)[C@H]2C[C@H]3c4cc(-c5cc6ccccc6o5)ccc4CCN3C[C@@H]12 | / | / | -19 | / | 2 | / | / | / | / | /
O=C(CSc1ccccc1C(=O)NCc1ccccc1)NC1CCCCCCC1 | 4 | -27 | 54* | 0 | 12 | -20 | 18 | 31 | 6 | 3
Cc1ccc(-c2cc(-c3ccc(F)cc3)c(C#N)c(N)n2)o1 | 6 | 0 | 57* | -6 | -1 | -10 | 17 | 35 | -1 | -2
CN1C(=O)NC(=O)C1c1ccccc1 (stereo not drawn) | / | / | -2 | / | 2 | / | / | / | / | /
N#Cc1ccc(-c2ccc(OCC(=O)NN=Cc3ccncc3)cc2)cc1 | 14 | -10 | 54* | / | 14 | -7 | 26* | 53* | 13* | 14
Oc1ccc(/C=C/c2ccnc3ccccc23)cc1 | 27 | 8 | -11 | 0 | 14 | 14 | / | / | / | /
COc1ccc(CCNc2oc(COc3ccccc3F)nc2C#N)cc1OC | 26 | -5 | 59* | 9 | 16 | -10 | 37* | 49* | 12* | 10
COc1ccc(N(C)S(=O)(=O)c2cccc(C(=O)Nc3nc(C)c(C(C)=O)s3)c2)cc1 | 22 | -1 | 62* | / | 27 | 8 | 38* | 57* | 15* | 13
COC(=O)c1cc(S(=O)(=O)NCC2CCN(C(=O)C(=O)c3cccs3)CC2)cs1 | / | / | -19 | / | 3 | / | / | / | / | /
O=C(Nc1ccc(Cl)c(C(F)(F)F)c1)[C@@H]1CC=C[C@@H]2CCN(C3CCCCC3)C(=O)[C@@H]21 | 11 | -9 | 13 | / | 14 | 0 | / | / | / | /
CC(=O)Nc1cc(C(=O)OCC(=O)c2ccc(Cl)cc2Cl)ccc1C | 0 | -10 | 10 | 3 | 13 | -20 | / | / | / | /
Cc1ccc2cc(C#N)c(N3CCN(C(=O)c4ccccc4)CC3)nc2c1 | 13 | -19 | 71* | -3 | 8 | -29 | 34* | 39 | 8 | 3
COc1ccc(C(=O)NNC(=O)c2ccc3ccccc3c2)cc1 | / | / | 8 | / | 1 | / | / | / | / | /
O=C(CCN1C(=O)CSc2ccccc21)Nc1ccc(C(F)(F)F)cc1 | 6 | -25 | 62* | / | 5 | 25 | 19 | 43 | 10 | 18
FC(F)(F)c1cc(Cl)c2nc(-c3ccccc3)c(Cc3cccc(Cl)c3)n2c1 | / | / | -12 | / | 0 | / | / | / | / | /
CCCCCCn1nc(C(=O)OCC(=O)c2c(N)n(C)c(=O)n(C)c2=O)c2ccccc2c1=O | 16 | -15 | 78* | 5 | 6 | -22 | 36* | 53* | 9 | 8
Cc1ccc(-c2ccc(/C=N/N3C(=O)C4C5C=CC(C6CC56)C4C3=O)o2)c([N+](=O)[O-])c1 (stereo not drawn) | 39 | -11 | 58* | -9 | 10 | -11 | 33* | 43 | 10 | 7
O=C(NCc1ccccc1Cl)c1ccc(Br)o1 | 27 | -8 | 104* | 3 | -3 | -16 | 1 | -7 | -1 | 1
Cc1ccc(S(=O)(=O)N(C)CC(=O)OCC(=O)c2ccc3c(c2)NC(=O)CO3)cc1 | 9 | -10 | 102* | / | -1 | -19 | 26* | 28 | 10 | 4
SMILES | OX1R antag-1 | CHO parental Ca | TAAR1 antagonist | GPR7 antag | TAAR1 agonist | OX1R antag-2 | nonsel antag count | TAAR1 antag conf | Ga16 nonsel ag | TAAR1 ag count
O=C(NCc1cccs1)C1CCN(S(=O)(=O)c2ccc(Br)s2)CC1 | 0 | -14 | -6 | -6 | 13 | -11 | / | / | / | /
CN(c1ccccc1)S(=O)(=O)c1cccc(NC(=O)c2cc(=O)c3ccccc3o2)c1 | 35 | -12 | 74* | -4 | 19 | -3 | 40* | 57* | 12* | 7
O=C(CN1CCN(Cc2ccccc2)CC1)Nc1ccc([N+](=O)[O-])cc1C(=O)Nc1ccccc1F | 19 | -24 | 58* | -12 | 16 | -42 | 29* | 51* | 7 | 13
COc1ccc(CCn2c(C)cc(C(=O)CSc3nc(N)cc(=O)[nH]3)c2C)cc1 | 20 | 15 | 51* | -15 | 20 | 6 | 37* | 48 | 8 | 6
COc1cccc(NC(=O)C2CCN(C(=O)[C@@H]3Cc4ccccc4CN3C(=O)OC(C)(C)C)CC2)c1 | 5 | -15 | 53* | -8 | 15 | -15 | 24* | 44 | 10 | 15
O=C(O)C1C2C=CC(C2)C1C(=O)NCCCN1CCOCC1 (stereo not drawn) | -2 | -2 | 1 | 11 | 3 | -19 | / | / | / | /
COc1cc(Nc2ccccn2)cc(C(=O)Nc2cccc(C(F)(F)F)c2)c1 | 13 | -6 | 54* | / | 7 | -20 | 34* | 46 | 7 | 2
Cc1cc(Sc2ccc([N+](=O)[O-])cn2)ccc1Br | 7 | -16 | -13 | / | -2 | -12 | / | / | / | /
CCOC(=O)C1(Cc2cccc(F)c2)CCN(C(=O)C2CCC2)CC1 | 11 | -4 | 105* | 8 | 6 | -17 | 14 | -3 | 5 | 6
CCCc1nc2ccc(C(=O)OC)cn2c1Cc1ccc(C)cc1 | / | / | -9 | / | -1 | / | / | / | / | /
C[C@H](NC(=O)c1nc[nH]c1C(=O)NCc1ccc(CNC(=O)OC(C)(C)C)cc1)c1ccccc1 | 2 | -12 | 68* | / | 36 | -12 | 38* | 42 | 10 | 17

Source: PubChem BioAssay
